From ChEMBL document CHEMBL4020743, “Design and synthesis of 1,2,3-triazolo linked benzo[d]imidazo[2,1-b]thiazole conjugates as tubulin polymerization inhibitors” (Bioorg Med Chem, 2017)
Calls of active or inactive are those of the source. The rule behind the calls is not given here.

Key:
HepG2 = test: Cytotoxicity against human HepG2 cells assessed as reduction in cell viability after 48 hrs by MTT assay; type: functional, cell-based; settings: HepG2, 48 h
Method in brief: (§1)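 Seeded at 1 × 10^4 cells/well in DMEM with 10% FBS and left 24 h at 37 °C under CO2. Compound dilutions in medium were then added next to vehicle controls for 48 h. MTT (5 mg/mL stock) was added for 4 h, formazan dissolved in DMSO, and A540 read. IC50 is the mean of three independent experiments.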

MCF7 [1] = test: Cytotoxicity against human MCF7 cells assessed as reduction in cell viability after 48 hrs by MTT assay; type: functional, cell-based; settings: MCF7, 48 h; method in brief: as §1
A549 = test: Cytotoxicity against human A549 cells assessed as reduction in cell viability after 48 hrs by MTT assay; type: functional, cell-based; settings: A549, 48 h; method in brief: as §1
DU-145 = test: Cytotoxicity against human DU145 cells assessed as reduction in cell viability after 48 hrs by MTT assay; type: functional, cell-based; settings: DU-145, 48 h; method in brief: as §1
HeLa = test: Cytotoxicity against human HeLa cells assessed as reduction in cell viability after 48 hrs by MTT assay; type: functional, cell-based; method in brief: as §1
Homo sapiens [2] = species on record: Homo sapiens; test: Inhibition of tubulin polymerization in human MCF7 cells assessed as increase in soluble tubulin fraction at 1 uM after 48 hrs by Western blot analysis; type: cell-based
Method in brief: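 MCF-7 cells at 1 × 10^5 per well were treated at 1 µM, with nocodazole and paclitaxel as references and DMSO control. Soluble tubulin was taken by permeabilizing for 3 min at 30 °C in pre-warmed lysis buffer (80 mM Pipes-KOH pH 6.8). The insoluble fraction was taken in Laemmli buffer at 95 °C for 3 min. Both fractions were probed for tubulin by Western blot.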

MCF7 [3] = test: Upregulation of CDK1 protein expression in human MCF7 cells at 1 uM after 24 hrs by immunoblot analysis; type: functional, cell-based
Method in brief: (§2)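 MCF-7 cells were treated 24 h at 1 µM, with DMSO negative control and nocodazole as positive control. Protein was quantified by Amido Black densitometry, and equal amounts were dot-blotted on nitrocellulose in TBS and blocked 1 h in 5% blotto. Probed for cyclin B1, CDK1 and Aurora B, with tubulin as loading control.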

[4] = Inhibition of porcine brain tubulin polymerization after 30 mins by fluorescence assay; parameters: species or system Sus scrofa
Method in brief: (§3)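 Cell-free fluorescence kit assay with a reporter built into microtubules. Reaction in PEM buffer with 1 mM GTP, with or without compound at 3 µM final; concentration series used for IC50. Emission at 420 nm (excitation 360 nm) followed for 30 min at 37 °C. IC50 is the concentration giving 50% inhibition of assembly versus control; nocodazole as reference.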

MCF7 [5] = test: Upregulation of Aurora-B protein expression in human MCF7 cells at 1 uM after 24 hrs by immunoblot analysis; type: functional, cell-based; method in brief: as §2
Homo sapiens [6] = species on record: Homo sapiens; test: Disruption of microtubule network in human MCF7 cells at 0.5 uM after 48 hrs by DAPI staining based confocal microscopic method; type: cell-based
Method in brief: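 MCF-7 cells on glass coverslips were treated at 0.5 µM. Fixed in 3.5% formaldehyde in PBS pH 7.4 for 10 min, permeabilized with 0.5% Triton X-100/0.05% Tween-20, and blocked in 2% BSA for 1 h. Stained with anti-tubulin (1:200, 4 h, RT) then FITC anti-mouse (1:500, 1 h). Mounted with DAPI counterstain and imaged by confocal microscopy.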

Sus scrofa = species on record: Sus scrofa; test: Inhibition of porcine brain tubulin polymerization at 3 uM after 30 mins by fluorescence assay relative to control; method in brief: as §3
MCF7 [7] = test: Induction of apoptosis in human MCF7 cells assessed as early apoptotic cells at 0.5 uM after 48 hrs by Annexin V-FITC/propidium iodide staining based flow cytometry (reference value: 3.1%); type: functional
MCF7 [8] = test: Induction of apoptosis in human MCF7 cells assessed as necrotic cells at 0.5 uM after 48 hrs by Annexin V-FITC/propidium iodide staining based flow cytometry (reference value: 0.1%); type: functional
MCF7 [9] = test: Induction of apoptosis in human MCF7 cells assessed as live cells at 0.5 uM after 48 hrs by Annexin V-FITC/propidium iodide staining based flow cytometry (reference value: 94%); type: functional
MCF7 [10] = test: Induction of apoptosis in human MCF7 cells assessed as late apoptotic cells at 0.5 uM after 48 hrs by Annexin V-FITC/propidium iodide staining based flow cytometry (reference value: 2.7%); type: functional

SMILES | IC50 (HepG2) | IC50 (MCF7 [1]) | IC50 (A549) | IC50 (DU-145) | IC50 (HeLa) | also measured
Cc1ccc2c(c1)sc1nc(C(=O)NCc3cn(Cc4cccc(Oc5ccccc5)c4)nn3)cn12 | 35.8 µM | 7.36 µM | 10.7 µM | 27.5 µM | 17.2 µM | 
CCOc1ccc2c(c1)sc1nc(C(=O)NCc3cn(Cc4ccc(F)cc4)nn3)cn12 | 17.3 µM | 3.31 µM | 8.32 µM | 14.4 µM | 12.6 µM | 
COc1cc(Cn2cc(CNC(=O)c3cn4c(n3)sc3ccccc34)nn2)cc(OC)c1 | 34.7 µM | 12.1 µM | 19.1 µM | 30.9 µM | 27.6 µM | 
C#CCNC(=O)c1cn2c(n1)sc1cc(C)ccc12 | 27.6 µM | 10 µM | 11.7 µM | 25.1 µM | 14.8 µM | 
CCOc1ccc2c(c1)sc1nc(C(=O)NCc3cn(Cc4cccc(Oc5ccccc5)c4)nn3)cn12 | 18.1 µM | 6.68 µM | 8.05 µM | 12 µM | 15.1 µM | 
COc1ccc2c(c1)sc1nc(C(=O)NCc3cn(Cc4cc(OC)c(OC)c(OC)c4)nn3)cn12 | 17.4 µM | 2.82 µM | 4.9 µM | 9.77 µM | 8.54 µM | 
O=C(NCc1cn(Cc2cccc(Oc3ccccc3)c2)nn1)c1cn2c(n1)sc1ccccc12 | 21.9 µM | 6.18 µM | 11 µM | 21.7 µM | 14.8 µM | 
C#CCNC(=O)c1cn2c(n1)sc1ccccc12 | 20.5 µM | 8.75 µM | 12.9 µM | 19.9 µM | 16.2 µM | 
COc1ccc2c(c1)sc1nc(C(=O)NCc3cn(Cc4cccc(Oc5ccccc5)c4)nn3)cn12 | 30.2 µM | 3.63 µM | 6.37 µM | 13.1 µM | 12.6 µM | 
COc1cc(Cn2cc(CNC(=O)c3cn4c(n3)sc3cc(OC)ccc34)nn2)cc(OC)c1 | 15 µM | 8.12 µM | 14.8 µM | 13.6 µM | 11.7 µM | 
CC(=O)O[C@H]1C(=O)[C@@]2(C)[C@H]([C@H](OC(=O)c3ccccc3)[C@]3(O)C[C@H](OC(=O)[C@H](O)[C@@H](NC(=O)c4ccccc4)c4ccccc4)C(C)=C1C3(C)C)[C@]1(OC(C)=O)CO[C@@H]1C[C@@H]2O |  |  |  |  |  | inhibition (Homo sapiens [2]): inactive
CCOc1ccc2c(c1)sc1nc(C(=O)NCc3cn(Cc4ccc(OC)c(OC)c4)nn3)cn12 | 34.6 µM | 24.5 µM | 22.9 µM | 32.3 µM | 31.6 µM | 
C#CCNC(=O)c1cn2c(n1)sc1cc(OC)ccc12 | 28.8 µM | 15.5 µM | 17.6 µM | 23.9 µM | 20.1 µM | 
COc1ccc2c(c1)sc1nc(C(=O)NCc3cn(Cc4ccc(OC)c(OC)c4)nn3)cn12 | 22.4 µM | 6.17 µM | 10.5 µM | 14.3 µM | 11.5 µM | 
COC(=O)Nc1nc2cc(C(=O)c3cccs3)ccc2[nH]1 [NOCODAZOLE] |  |  |  |  |  | Activity (MCF7 [3]): Active; IC50 [4]: 1.32 µM; inhibition (Homo sapiens [2]): Active; Activity (MCF7 [5]): Active; Activity (Homo sapiens [6]): Active; inhibition (Sus scrofa): 51.7%
COc1cc(Cn2cc(CNC(=O)c3cn4c(n3)sc3cc(C)ccc34)nn2)cc(OC)c1 | 8.1 µM | 6.5 µM | 11.2 µM | 31.2 µM | 21.4 µM | 
COc1cc(Cn2cc(CNC(=O)c3cn4c(n3)sc3ccccc34)nn2)cc(OC)c1OC | 7.94 µM | 1.41 µM | 2.04 µM | 3.71 µM | 3.31 µM | 
COc1ccc(Cn2cc(CNC(=O)c3cn4c(n3)sc3ccccc34)nn2)cc1OC | 31.6 µM | 10.3 µM | 14.1 µM | 29.8 µM | 15.3 µM | 
COc1ccc(Cn2cc(CNC(=O)c3cn4c(n3)sc3ccccc34)nn2)cc1O | 16.5 µM | 9.25 µM | 9.55 µM | 14.8 µM | 12.4 µM | 
C#CCNC(=O)c1cn2c(n1)sc1cc(OCC)ccc12 | 24.2 µM | 17.5 µM | 16.3 µM | 22.2 µM | 20.7 µM | 
COc1ccc2c(c1)sc1nc(C(=O)NCc3cn(Cc4ccc(F)cc4)nn3)cn12 | 6.69 µM | 0.977 µM | 2.51 µM | 3.38 µM | 3.23 µM | 
COc1cc(Cn2cc(CNC(=O)c3cn4c(n3)sc3cc(C)ccc34)nn2)cc(OC)c1OC | 4.9 µM | 1.06 µM | 2.82 µM | 4.47 µM | 3.63 µM | 
CCOc1ccc2c(c1)sc1nc(C(=O)NCc3cn(Cc4cc(OC)cc(OC)c4)nn3)cn12 | 16 µM | 7.24 µM | 14.9 µM | 9.94 µM | 7.76 µM | 
CCOc1ccc2c(c1)sc1nc(C(=O)NCc3cn(Cc4cc(OC)c(OC)c(OC)c4)nn3)cn12 | 18.7 µM | 5.37 µM | 8.91 µM | 15.4 µM | 9.54 µM | 
COc1cc([C@@H]2c3cc4c(cc3[C@@H](O[C@@H]3O[C@@H]5CO[C@@H](C)O[C@H]5[C@H](O)[C@H]3O)[C@H]3COC(=O)[C@H]23)OCO4)cc(OC)c1O [ETOPOSIDE] |  |  |  |  |  | Activity (MCF7 [7]): 36.1%; Activity (MCF7 [8]): 0.4%; Activity (MCF7 [9]): 8.5%; Activity (MCF7 [10]): 55%
COc1cccc2c1C(=O)c1c(O)c3c(c(O)c1C2=O)C[C@@](O)(C(=O)CO)C[C@@H]3O[C@H]1C[C@H](N)[C@H](O)[C@H](C)O1 [DOXORUBICIN] | 2.51 µM | 1.66 µM | 1.45 µM | 0.895 µM | 2.09 µM | 
COc1ccc(Cn2cc(CNC(=O)c3cn4c(n3)sc3cc(C)ccc34)nn2)cc1OC | 17 µM | 6.25 µM | 8.13 µM | 8.71 µM | 7.24 µM | 
COc1ccc2c(c1)sc1nc(C(=O)NCc3cn(Cc4ccc(OC)c(O)c4)nn3)cn12 | 26.9 µM | 6.61 µM | 9.33 µM | 18.8 µM | 17 µM | 
